Experiments:
[1] = molecular target: T1, Sigma intracellular receptor 2 (Rattus norvegicus, UniProt Q5U3Y7); experiment: Displacement of [3H]-DTG from sigma2 receptor in rat brain membranes after 120 mins in presence of (+)-pentazocine by radioligand binding assay; type: cell membranes
T1 sequence (Q5U3Y7 whole entry): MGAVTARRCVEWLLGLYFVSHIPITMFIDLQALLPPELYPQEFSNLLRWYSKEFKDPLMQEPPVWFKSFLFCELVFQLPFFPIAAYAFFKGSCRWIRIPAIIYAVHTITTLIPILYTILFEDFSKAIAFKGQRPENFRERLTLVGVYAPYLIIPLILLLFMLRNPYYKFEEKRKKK

[2] = molecular target: Sigma non-opioid intracellular receptor 1 (Rattus norvegicus, UniProt Q9R0C9); experiment: Displacement of [3H](+)-pentazocine from sigma1 receptor in rat brain membranes after 120 mins by radioligand binding assay; type: cell membranes
Rattus norvegicus [3] = species: Rattus norvegicus; experiment: Selectivity ratio of Ki for sigma1 receptor in rat brain membranes to Ki for sigma2 receptor in rat brain membranes; type: cell membranes
[4] = molecular target: 5-hydroxytryptamine receptor 2A (Rattus norvegicus, UniProt P14842); experiment: Displacement of [3H]ketanserin from 5-HT2 receptor in rat brain membranes after 120 mins by radioligand binding assay; type: cell membranes
In short: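 5-HT2 site in rat brain (minus cerebellum) membranes labeled with 2 nM [3H]ketanserin; 1 µM mianserin nonspecific. Glass-fiber filtration, Ki by Cheng-Prusoff; triplicate, mean ± SEM.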

Rattus norvegicus [5] = species: Rattus norvegicus; experiment: Selectivity ratio of Ki for 5-HT2 receptor in rat brain membranes to Ki for sigma2 receptor in rat brain membranes; type: cell membranes
Mus musculus = experiment: Anticonvulsant activity in ip dosed Swiss Webster mouse assessed as reduction in cocaine-induced convulsion pretreated for 15 mins followed by cocaine-challenge and measured for 30 mins; type: functional, organism-based
[6] = molecular target: Sodium-dependent dopamine transporter (Rattus norvegicus, UniProt P23977); experiment: Displacement of [3H]WIN 35428 from dopamine transporter in rat striatal membranes after 120 mins by radioligand binding assay; type: cell membranes, Striatum, Membrane
[7] = molecular target: Sodium-dependent serotonin transporter (Rattus norvegicus, UniProt P31652); experiment: Displacement of [3H]paroxetine from serotonin transporter in rat brainstem membranes after 120 mins by radioligand binding assay; type: cell membranes
In short: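 Rat brainstem membranes, 0.2 nM [3H]paroxetine; nonspecific with 1.5 µM imipramine. Ice-cold buffer stop, glass-fiber filtration, Cheng-Prusoff Ki; triplicate, mean ± SEM.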

[8] = Displacement of [3H]nisoxetine from norepinephrine transporter in rat cerebral cortex membranes after 120 mins by radioligand binding assay; type: cell membranes, Membrane
D(2) dopamine receptor = D(2) dopamine receptor (Rattus norvegicus, UniProt P61169); experiment: Displacement of [3H](-)-sulpiride from dopamine D2 receptor in rat brain membranes after 120 mins by radioligand binding assay; type: cell membranes
Glutamate NMDA receptor = experiment: Displacement of [3H]TCP from NMDA receptor in rat brain membranes after 120 mins by radioligand binding assay; type: cell membranes
In short: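 PCP site of NMDA receptor in rat brain minus cerebellum membranes, 5 nM [3H]TCP; nonspecific with 10 µM cyclazocine.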

Opioid receptor = Opioid receptor (Rattus norvegicus, UniProt P33533+P34975+P33535); experiment: Displacement of [3H]bremazocine from opioid receptor in rat brain membranes after 120 mins by radioligand binding assay; type: cell membranes

Sigma non-opioid intracellular receptor 1, sequence (Q9R0C9 whole entry): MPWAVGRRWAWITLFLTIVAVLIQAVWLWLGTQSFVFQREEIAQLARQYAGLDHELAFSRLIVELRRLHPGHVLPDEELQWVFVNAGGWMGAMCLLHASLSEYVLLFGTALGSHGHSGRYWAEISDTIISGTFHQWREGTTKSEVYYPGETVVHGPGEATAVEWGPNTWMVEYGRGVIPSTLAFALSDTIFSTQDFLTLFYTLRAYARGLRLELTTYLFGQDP
5-hydroxytryptamine receptor 2A, sequence (P14842 whole entry): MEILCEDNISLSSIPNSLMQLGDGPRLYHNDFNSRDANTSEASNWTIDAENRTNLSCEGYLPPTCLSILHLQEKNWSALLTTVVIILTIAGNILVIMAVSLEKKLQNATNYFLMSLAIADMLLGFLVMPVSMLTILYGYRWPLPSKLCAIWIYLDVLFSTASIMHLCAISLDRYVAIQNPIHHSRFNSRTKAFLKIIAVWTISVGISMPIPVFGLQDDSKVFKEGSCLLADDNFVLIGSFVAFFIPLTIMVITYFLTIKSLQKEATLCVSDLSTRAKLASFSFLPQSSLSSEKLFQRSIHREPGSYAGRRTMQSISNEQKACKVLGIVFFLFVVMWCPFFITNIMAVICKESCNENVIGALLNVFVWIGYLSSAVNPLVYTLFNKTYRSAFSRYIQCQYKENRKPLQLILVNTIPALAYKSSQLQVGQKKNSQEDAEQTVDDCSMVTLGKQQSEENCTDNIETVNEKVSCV
Sodium-dependent dopamine transporter, sequence (P23977 whole entry): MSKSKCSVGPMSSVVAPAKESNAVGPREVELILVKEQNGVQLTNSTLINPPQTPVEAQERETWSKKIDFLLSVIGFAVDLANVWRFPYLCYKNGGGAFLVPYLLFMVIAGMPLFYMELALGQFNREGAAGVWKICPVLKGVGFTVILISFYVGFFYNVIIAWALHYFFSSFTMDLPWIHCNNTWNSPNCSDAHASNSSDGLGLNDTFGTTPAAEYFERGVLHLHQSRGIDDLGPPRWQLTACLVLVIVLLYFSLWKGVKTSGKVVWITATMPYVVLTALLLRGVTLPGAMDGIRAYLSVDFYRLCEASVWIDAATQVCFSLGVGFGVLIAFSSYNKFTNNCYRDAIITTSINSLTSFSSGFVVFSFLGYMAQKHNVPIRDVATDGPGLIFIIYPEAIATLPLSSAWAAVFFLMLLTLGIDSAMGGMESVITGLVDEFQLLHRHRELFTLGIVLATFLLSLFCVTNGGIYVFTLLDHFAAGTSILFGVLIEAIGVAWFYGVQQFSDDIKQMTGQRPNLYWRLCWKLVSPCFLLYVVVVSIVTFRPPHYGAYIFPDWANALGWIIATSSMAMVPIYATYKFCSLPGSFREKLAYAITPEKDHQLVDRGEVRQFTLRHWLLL
D(2) dopamine receptor, sequence (P61169 whole entry): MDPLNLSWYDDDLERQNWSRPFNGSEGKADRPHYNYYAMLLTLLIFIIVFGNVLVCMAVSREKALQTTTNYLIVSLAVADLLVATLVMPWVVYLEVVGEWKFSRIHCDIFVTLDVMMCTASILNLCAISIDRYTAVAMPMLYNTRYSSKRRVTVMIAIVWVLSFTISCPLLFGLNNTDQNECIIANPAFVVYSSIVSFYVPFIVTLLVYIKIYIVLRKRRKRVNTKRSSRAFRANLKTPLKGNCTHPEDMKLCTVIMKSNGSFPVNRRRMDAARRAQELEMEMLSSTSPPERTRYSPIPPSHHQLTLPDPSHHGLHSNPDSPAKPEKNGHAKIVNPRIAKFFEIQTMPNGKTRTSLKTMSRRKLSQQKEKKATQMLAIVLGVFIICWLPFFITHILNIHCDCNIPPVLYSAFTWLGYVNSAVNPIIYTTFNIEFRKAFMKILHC
Sodium-dependent serotonin transporter, sequence (P31652 whole entry): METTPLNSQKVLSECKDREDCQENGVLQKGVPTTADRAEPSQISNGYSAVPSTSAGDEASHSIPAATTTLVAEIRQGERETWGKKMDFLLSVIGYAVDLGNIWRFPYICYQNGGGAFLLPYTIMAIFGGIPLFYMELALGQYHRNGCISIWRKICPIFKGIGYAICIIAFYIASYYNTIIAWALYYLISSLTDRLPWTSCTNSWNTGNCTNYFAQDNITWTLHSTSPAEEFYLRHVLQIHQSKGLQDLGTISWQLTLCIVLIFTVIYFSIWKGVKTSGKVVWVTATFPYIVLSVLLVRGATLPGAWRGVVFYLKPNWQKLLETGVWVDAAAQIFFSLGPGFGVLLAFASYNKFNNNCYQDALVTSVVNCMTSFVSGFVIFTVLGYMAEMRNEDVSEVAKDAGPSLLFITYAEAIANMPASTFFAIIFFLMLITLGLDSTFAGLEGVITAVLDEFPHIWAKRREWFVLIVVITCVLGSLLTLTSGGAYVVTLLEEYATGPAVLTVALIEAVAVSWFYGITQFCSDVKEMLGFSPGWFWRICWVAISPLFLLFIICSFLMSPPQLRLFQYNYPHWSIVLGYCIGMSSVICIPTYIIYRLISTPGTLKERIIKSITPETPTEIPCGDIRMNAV

Compound `Cn1c(=O)n(CCCCN2CCN(c3ccc(F)cc3)CC2)c2ccccc21` has a Ki [1] of 2.05 nM.

Work on `CCCn1c(=O)n(CCCCN2CCN(c3ccc(F)cc3)CC2)c2ccccc21` yielded a Ki [2] of 752 nM, a Ki [1] of 0.66 nM and a Ratio Ki (Rattus norvegicus [3]) of 1140. The Ki [4] was 54.7 nM, the Ratio Ki (Rattus norvegicus [5]) was 83 and the Activity (Mus musculus) was “Dose-dependent effect”. The Ki [6] was > 1000 nM, the Ki [7] was > 1000 nM and the Ki [8] was > 10000 nM. The Ki (D(2) dopamine receptor) was > 10000 nM, the Ki (Glutamate NMDA receptor) was > 10000 nM and the Ki (Opioid receptor) was > 10000 nM.

Work on `CCCCCCCCCCn1c(=O)n(CCCCN2CCN(c3ccc(F)cc3)CC2)c2ccccc21` yielded a Ki [2] of 724 nM, a Ki [1] of 4.55 nM and a Ratio Ki (Rattus norvegicus [3]) of 159.

Compound `CCCCCn1c(=O)n(CCCCN2CCN(c3ccc(F)cc3)CC2)c2ccc(C(C)=O)cc21` has a Ki [2] of 299 nM, a Ki [1] of 2.15 nM and a Ratio Ki (Rattus norvegicus [3]) of 139.

`CCCn1c(=O)n(CCCCN2CCN(c3ccc(F)cc3)CC2)c2ccc(C(C)=O)cc21` gave a Ki [2] of 273 nM, a Ki [1] of 1.81 nM and a Ratio Ki (Rattus norvegicus [3]) of 151.

In the case of `O=c1[nH]c2ccccc2n1CCCCN1CCN(c2ccc(F)cc2)CC1`, the Ki [2] is reported as 144 nM and the Ki [1] is reported as 18.4 nM.

In the case of `CC(=O)c1ccc2c(c1)n(C)c(=O)n2CCCCN1CCN(c2ccc(F)cc2)CC1`, the Ki [2] is reported as 72.3 nM, the Ki [1] is reported as 7.6 nM and the Ratio Ki (Rattus norvegicus [3]) is reported as 9.5.

`CC(=O)c1ccc2c(c1)[nH]c(=O)n2CCCCN1CCN(c2ccc(F)cc2)CC1` gave a Ki [2] of 166 nM, a Ki [1] of 28.5 nM and a Ratio Ki (Rattus norvegicus [3]) of 5.8.

With `CCCCCn1c(=O)n(CCCCN2CCN(c3ccc(F)cc3)CC2)c2ccccc21` the Ki [2] was 2270 nM, the Ki [1] was 4.27 nM and the Ratio Ki (Rattus norvegicus [3]) was 532. For the same compound, the Ki [4] was 250 nM, the Ki [6] was > 1000 nM and the Ki [7] was 446 nM. For the same compound, the Ki [8] was > 10000 nM, the Ki (D(2) dopamine receptor) was > 1000 nM and the Ki (Glutamate NMDA receptor) was > 10000 nM. The Ki (Opioid receptor) was > 10000 nM.

In the case of `CCCCCCCCCCn1c(=O)n(CCCCN2CCN(c3ccc(F)cc3)CC2)c2ccc(C(C)=O)cc21`, the Ki [2] is reported as 988 nM, the Ki [1] is reported as 32.5 nM and the Ratio Ki (Rattus norvegicus [3]) is reported as 30.4.
